Activity calls are given as the source filed them. No cut-off for these calls is given here.
Assays:
[1] = biological target: T1, TLR7 and TLR8 (Mus musculus) (UniProt P58681+P58682); experiment: Agonist activity at TLR7/TLR8 in C57BL/6 mouse BMDC assessed as induction of IL-1beta production at 30 uM after 3 days by flow cytometric analysis; format: protein assay
In short: (§1)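 BMDCs from femoral marrow of 6−8-week C57BL/6 mice; red cells lysed (0.83% NH₄Cl, 0.1% KHCO₃, 0.009% EDTA); 5 million cells per well cultured six days in complete RPMI with mouse GM-CSF 20 ng/mL. Stimulated with 30 μM compound for 3 days; supernatant cytokines quantified by flow cytometric bead array; measured in triplicate.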

[2] = biological target: T1, TLR7 and TLR8 (Mus musculus); experiment: Agonist activity at TLR7/TLR8 in C57BL/6 mouse BMDC assessed as induction of IL-12p40 production at 30 uM after 3 days by flow cytometric analysis; format: protein assay; in short: as §1
Toll-like receptor 8 = biological target: T2, Toll-like receptor 8 (Homo sapiens, UniProt Q9NR97); experiment: Agonist activity at human TLR-8 expressed in HEK293 cells after 24 hrs by SEAP reporter gene assay; format: cell-based
T2 sequence (Q9NR97 whole entry): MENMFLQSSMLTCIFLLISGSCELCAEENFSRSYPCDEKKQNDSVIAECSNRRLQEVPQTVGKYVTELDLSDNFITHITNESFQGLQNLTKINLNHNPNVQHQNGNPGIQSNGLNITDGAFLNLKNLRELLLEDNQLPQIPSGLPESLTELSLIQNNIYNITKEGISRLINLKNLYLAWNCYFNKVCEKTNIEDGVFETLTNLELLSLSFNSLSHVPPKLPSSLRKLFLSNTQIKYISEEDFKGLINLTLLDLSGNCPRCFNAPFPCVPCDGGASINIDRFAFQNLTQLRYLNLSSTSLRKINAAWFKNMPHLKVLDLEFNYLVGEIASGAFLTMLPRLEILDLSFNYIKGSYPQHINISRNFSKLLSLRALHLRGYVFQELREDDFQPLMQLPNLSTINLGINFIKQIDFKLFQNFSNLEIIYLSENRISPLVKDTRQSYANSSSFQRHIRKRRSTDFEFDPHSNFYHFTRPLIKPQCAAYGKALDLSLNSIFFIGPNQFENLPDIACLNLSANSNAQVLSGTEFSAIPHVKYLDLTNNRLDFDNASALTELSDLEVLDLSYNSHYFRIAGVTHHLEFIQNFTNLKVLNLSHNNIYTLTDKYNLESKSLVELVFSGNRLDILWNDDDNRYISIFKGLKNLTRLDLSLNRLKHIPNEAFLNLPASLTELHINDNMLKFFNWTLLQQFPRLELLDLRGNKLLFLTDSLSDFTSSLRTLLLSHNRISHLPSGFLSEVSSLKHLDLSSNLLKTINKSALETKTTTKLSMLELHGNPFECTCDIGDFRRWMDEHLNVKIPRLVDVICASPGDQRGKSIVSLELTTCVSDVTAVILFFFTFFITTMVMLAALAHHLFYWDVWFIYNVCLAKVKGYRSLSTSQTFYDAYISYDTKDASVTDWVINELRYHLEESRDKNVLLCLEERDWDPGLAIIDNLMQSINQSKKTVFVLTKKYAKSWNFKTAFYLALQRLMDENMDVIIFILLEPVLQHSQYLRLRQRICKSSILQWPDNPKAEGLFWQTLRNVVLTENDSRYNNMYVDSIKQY
In short: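 HEK-293 cells transfected with human TLR-7 or TLR-8 plus NF-κB-inducible SEAP reporter; stimulated with 30 μM compound in DMEM/10% FBS for 24 h. Supernatant incubated with Quanti-blue substrate 1 h at 37 °C; SEAP read as absorbance at 650 nm.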

[3] = biological target: T1, TLR7 and TLR8 (Mus musculus); experiment: Agonist activity at TLR7/TLR8 in C57BL/6 mouse BMDC assessed as induction of IL-10 production at 30 uM after 3 days by flow cytometric analysis; format: protein assay; in short: as §1
[4] = biological target: T1, TLR7 and TLR8 (Mus musculus); experiment: Agonist activity at TLR7/TLR8 in C57BL/6 mouse BMDC assessed as induction of TNF-alpha production at 30 uM after 3 days by flow cytometric analysis; format: protein assay; in short: as §1
[5] = biological target: T3, TLR7 and TLR8 (Homo sapiens) (UniProt Q9NYK1+Q9NR97); experiment: Agonist activity at TLR7/TLR8 in human PBMC assessed as induction of TNF-alpha production at 22.5 uM after 24 hrs by flow cytometric analysis; format: protein assay
In short: (§2)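 PBMCs isolated by Ficoll from three independent donors, plated in triplicate at 5 × 10⁵ cells per well, exposed to 22.5 μM compound for 24 h. Medium assayed for TNF-α and IFN-γ by flow cytometric bead array, IFN-α by ELISA.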

[6] = biological target: T3, TLR7 and TLR8 (Homo sapiens); experiment: Agonist activity at TLR7/TLR8 in human PBMC assessed as induction of IFN-alpha production at 22.5 uM after 24 hrs by ELISA; format: protein assay; in short: as §2
[7] = biological target: T3, TLR7 and TLR8 (Homo sapiens); experiment: Agonist activity at TLR7/TLR8 in human PBMC assessed as induction of IFN-gamma production at 22.5 uM after 24 hrs by flow cytometric analysis; format: protein assay; in short: as §2
Toll-like receptor 7 = biological target: T4, Toll-like receptor 7 (Homo sapiens, UniProt Q9NYK1); experiment: Agonist activity at human TLR-7 expressed in HEK293 cells after 24 hrs by SEAP reporter gene assay; format: cell-based
T4 sequence (Q9NYK1 whole entry): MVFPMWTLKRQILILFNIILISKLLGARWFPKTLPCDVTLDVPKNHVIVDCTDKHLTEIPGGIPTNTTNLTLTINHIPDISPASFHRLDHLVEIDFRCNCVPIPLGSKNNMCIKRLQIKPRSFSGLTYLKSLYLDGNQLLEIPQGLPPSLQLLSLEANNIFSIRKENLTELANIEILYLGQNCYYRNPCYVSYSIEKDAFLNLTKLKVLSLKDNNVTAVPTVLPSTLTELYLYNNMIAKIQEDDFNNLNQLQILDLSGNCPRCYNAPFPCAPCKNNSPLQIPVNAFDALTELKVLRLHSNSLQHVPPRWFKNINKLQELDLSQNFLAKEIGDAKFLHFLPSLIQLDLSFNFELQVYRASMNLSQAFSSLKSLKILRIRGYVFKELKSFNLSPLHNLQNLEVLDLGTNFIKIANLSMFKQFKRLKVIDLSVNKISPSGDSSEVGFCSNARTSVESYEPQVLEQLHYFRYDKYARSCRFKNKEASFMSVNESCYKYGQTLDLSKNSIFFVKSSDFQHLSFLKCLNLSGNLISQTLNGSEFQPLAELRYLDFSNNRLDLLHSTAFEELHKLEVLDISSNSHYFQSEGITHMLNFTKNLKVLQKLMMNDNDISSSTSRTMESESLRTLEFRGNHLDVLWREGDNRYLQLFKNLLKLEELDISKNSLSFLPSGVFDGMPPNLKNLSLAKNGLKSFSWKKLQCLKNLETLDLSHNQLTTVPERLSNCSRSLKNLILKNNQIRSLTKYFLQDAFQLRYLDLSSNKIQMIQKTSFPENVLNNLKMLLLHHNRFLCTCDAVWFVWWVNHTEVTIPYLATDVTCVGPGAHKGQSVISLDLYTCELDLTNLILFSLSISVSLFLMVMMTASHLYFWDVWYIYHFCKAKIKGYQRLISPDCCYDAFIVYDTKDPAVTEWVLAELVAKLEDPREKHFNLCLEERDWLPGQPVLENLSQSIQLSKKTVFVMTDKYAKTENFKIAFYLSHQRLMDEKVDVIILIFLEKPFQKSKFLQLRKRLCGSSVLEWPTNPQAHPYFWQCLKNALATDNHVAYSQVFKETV

T1 sequence (P58681 whole entry, looked up): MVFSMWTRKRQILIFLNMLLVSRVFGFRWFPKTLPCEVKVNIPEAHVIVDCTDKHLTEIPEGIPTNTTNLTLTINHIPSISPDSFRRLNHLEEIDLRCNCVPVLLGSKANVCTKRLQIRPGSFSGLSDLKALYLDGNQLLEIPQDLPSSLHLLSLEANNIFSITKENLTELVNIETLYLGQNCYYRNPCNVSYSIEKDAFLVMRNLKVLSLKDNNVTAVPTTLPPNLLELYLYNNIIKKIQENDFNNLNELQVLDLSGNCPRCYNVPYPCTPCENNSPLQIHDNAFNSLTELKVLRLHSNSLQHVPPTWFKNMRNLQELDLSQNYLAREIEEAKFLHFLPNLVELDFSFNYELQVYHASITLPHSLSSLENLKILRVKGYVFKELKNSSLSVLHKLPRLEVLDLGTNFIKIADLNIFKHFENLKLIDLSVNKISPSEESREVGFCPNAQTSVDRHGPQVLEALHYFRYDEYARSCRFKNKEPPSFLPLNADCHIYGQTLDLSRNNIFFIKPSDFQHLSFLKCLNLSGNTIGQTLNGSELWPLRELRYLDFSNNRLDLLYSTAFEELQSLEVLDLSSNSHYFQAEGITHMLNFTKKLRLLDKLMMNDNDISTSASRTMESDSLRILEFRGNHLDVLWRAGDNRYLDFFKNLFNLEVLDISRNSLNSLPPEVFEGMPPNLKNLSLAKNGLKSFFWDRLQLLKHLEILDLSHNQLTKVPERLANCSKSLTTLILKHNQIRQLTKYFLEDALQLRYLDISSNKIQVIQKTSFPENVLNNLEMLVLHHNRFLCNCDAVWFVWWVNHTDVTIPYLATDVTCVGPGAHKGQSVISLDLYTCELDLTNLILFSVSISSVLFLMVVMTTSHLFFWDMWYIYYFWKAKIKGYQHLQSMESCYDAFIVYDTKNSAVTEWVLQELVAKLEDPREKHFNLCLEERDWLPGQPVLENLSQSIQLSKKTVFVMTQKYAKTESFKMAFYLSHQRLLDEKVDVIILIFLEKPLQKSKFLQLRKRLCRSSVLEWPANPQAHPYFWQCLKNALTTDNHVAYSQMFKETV
T1 sequence (P58682 whole entry, looked up): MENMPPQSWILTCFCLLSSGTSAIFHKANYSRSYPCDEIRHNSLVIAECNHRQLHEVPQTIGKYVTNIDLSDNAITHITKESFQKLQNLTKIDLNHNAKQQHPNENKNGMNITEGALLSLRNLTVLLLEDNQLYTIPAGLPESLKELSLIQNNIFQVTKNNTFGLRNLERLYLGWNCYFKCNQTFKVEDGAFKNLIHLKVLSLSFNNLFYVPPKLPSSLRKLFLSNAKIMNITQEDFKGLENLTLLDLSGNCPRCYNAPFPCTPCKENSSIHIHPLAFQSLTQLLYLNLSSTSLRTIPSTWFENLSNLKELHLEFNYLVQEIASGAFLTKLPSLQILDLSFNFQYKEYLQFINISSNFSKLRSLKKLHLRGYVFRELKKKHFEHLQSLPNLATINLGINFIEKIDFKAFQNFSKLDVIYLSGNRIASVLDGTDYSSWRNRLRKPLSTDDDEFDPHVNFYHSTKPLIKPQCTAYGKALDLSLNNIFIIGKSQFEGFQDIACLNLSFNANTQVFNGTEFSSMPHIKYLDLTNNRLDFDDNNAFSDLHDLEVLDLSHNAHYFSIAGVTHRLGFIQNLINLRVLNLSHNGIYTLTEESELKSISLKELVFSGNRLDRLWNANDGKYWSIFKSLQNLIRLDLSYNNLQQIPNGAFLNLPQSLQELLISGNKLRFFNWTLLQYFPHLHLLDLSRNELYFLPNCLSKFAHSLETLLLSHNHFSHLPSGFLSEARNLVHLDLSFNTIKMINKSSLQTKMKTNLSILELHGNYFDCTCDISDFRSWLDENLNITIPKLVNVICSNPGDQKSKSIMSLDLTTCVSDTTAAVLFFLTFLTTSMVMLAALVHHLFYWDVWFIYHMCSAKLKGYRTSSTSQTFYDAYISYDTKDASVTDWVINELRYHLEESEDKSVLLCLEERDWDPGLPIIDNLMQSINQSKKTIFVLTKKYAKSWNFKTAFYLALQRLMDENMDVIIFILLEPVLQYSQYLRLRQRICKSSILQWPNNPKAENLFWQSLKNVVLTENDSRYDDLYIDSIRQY

Row | Compound | Activity [1] | Activity [2] | EC50 (Toll-like receptor 8) | Activity [3] | Activity [4] | Activity [5] | Activity [6] | Activity [7] | EC50 (Toll-like receptor 7; read-out: EC50) | EC50 (Toll-like receptor 7; hek293)
1 | CCCCc1nc2c(N)nc3cc(C(=O)OC)ccc3c2n1CCOC | 484 pg/mL | 267 pg/mL | Not Active | 22 pg/mL | 1370 pg/mL | – | – | – | – | –
2 | CCCc1nc2c(N)nc3cc(C(=O)OC)ccc3c2n1CC(C)(C)O | 33 pg/mL | 365 pg/mL | Not Active | 23 pg/mL | 1170 pg/mL | – | – | – | – | –
3 | CCOCc1nc2c(N)nc3ccccc3c2n1CC(C)(C)O | 16 pg/mL | 236 pg/mL | – | 49 pg/mL | 1740 pg/mL | Active | – | – | – | –
4 | CCCCc1nc2c(N)nc3cc(C(=O)OC)ccc3c2n1CC(C)O (racemic) | 275 pg/mL | 533 pg/mL | – | 22 pg/mL | 1200 pg/mL | Active | Active | Active | – | –
5 | CCCCc1nc2c(N)nc3cc(C(=O)OC)ccc3c2n1CCO | 109 pg/mL | 290 pg/mL | – | 18 pg/mL | 1210 pg/mL | – | – | – | – | –
6 | COC(=O)c1ccc2c(c1)nc(N)c1nc(Cc3ccccc3)n(CC(C)(C)O)c12 | 60 pg/mL | 500 pg/mL | Not Active | 15 pg/mL | 971 pg/mL | – | – | – | – | –
7 | CCCCc1nc2c(N)nc3cc(C(=O)OC)ccc3c2n1CCOCc1ccccc1 | 104 pg/mL | 136 pg/mL | – | 25 pg/mL | 2240 pg/mL | – | – | – | – | –
8 | CCCCCc1nc2c(N)nc3cc(C(=O)OC)ccc3c2n1CC(C)(C)O | 1010 pg/mL | 312 pg/mL | – | 37 pg/mL | 1810 pg/mL | Active | Active | Active | – | –
9 | COC(=O)c1ccc2c(c1)nc(N)c1nc(C)n(CC(C)(C)O)c12 | 13 pg/mL | 73 pg/mL | Not Active | 27 pg/mL | 819 pg/mL | – | – | – | – | –

Now from value to molecule:

Row | Activity [1] | Activity [2] | EC50 (Toll-like receptor 8) | Activity [3] | Activity [4] | Activity [5] | Activity [6] | Activity [7] | EC50 (Toll-like receptor 7; read-out: EC50) | EC50 (Toll-like receptor 7; hek293) | Compound
10 | 157 pg/mL | 416 pg/mL | – | 20 pg/mL | 1160 pg/mL | Active | Active | Active | – | – | CCCCc1nc2c(N)nc3cc(C(=O)OC)ccc3c2n1C[C@@H](C)O
11 | 108 pg/mL | 393 pg/mL | – | 24 pg/mL | 1100 pg/mL | – | – | – | 1.5 µM | – | CCCCc1nc2c(N)nc3cc(C(=O)OC)ccc3c2n1CC(C)(C)O
12 | 6 pg/mL | 8 pg/mL | Not Active | 9 pg/mL | 40 pg/mL | – | – | – | – | Not Active | COC(=O)c1ccc2c(c1)nc(N)c1ncn(CC(C)(C)O)c12
13 | 301 pg/mL | 597 pg/mL | – | 25 pg/mL | 1190 pg/mL | Active | Active | Active | – | – | CCCCc1nc2c(N)nc3cc(C(=O)OC)ccc3c2n1C[C@H](C)O
14 | 19 pg/mL | 133 pg/mL | Not Active | 17 pg/mL | 308 pg/mL | – | – | – | 10.7 µM | – | CC(C)Cn1cnc2c(N)nc3ccccc3c21 [IMIQUIMOD]
15 | 11 pg/mL | 78 pg/mL | Not Active | 24 pg/mL | 1170 pg/mL | – | – | – | – | – | CCc1nc2c(N)nc3cc(C(=O)OC)ccc3c2n1CC(C)(C)O

From ChEMBL document CHEMBL3112466, “Structure-activity relationship analysis of imidazoquinolines with Toll-like receptors 7 and 8 selectivity and enhanced cytokine induction” (J Med Chem, 2014)
